Reference: PubChem BioAssay
Calls of active or inactive are those of the source.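 Rule for the calls, unless noted: active = compounds giving at least 50% inhibition in the cell-based MKP-3 phosphatase rescue imaging test; inactive = the rest.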

Columns and labels:
[1] = inhibitors of TNFa-induced NFkB p65 translocation, primary screen, imaging, HUVEC, MLSMR starter and 10KST1 sets (AID 438;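 active = inhibition above 20% together with a positive visual image hit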;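 note: compound added about 3h40 before a 20 min TNFalpha stimulation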;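 for inhibition: signal is the nuclear over cytoplasmic p65 intensity ratio per well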); conditions: HUVEC TNFa-induced p65 nuclear translocation; cell count: measured here: nuclei count (cytotoxicity indicator), at 2.08 µM; inhibition: at 2 µM, stronger effect = higher value, 0% TNFa-plus-vehicle, 100% no-TNFa wells
[2] = inhibitors of E-selectin induction by TNFa, primary screen, imaging, HUVEC, immunofluorescence, MLSMR starter and 10KST1 sets (AID 487;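 active = visually confirmed hit in the image check and inhibition above 20%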;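 for inhibition: signal is fraction of cell area covered by stained E-selectin grains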;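 for nuclei count: 100% = median nuclei count of all wells on the same plate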); conditions: HUVEC TNFalpha-induced E-selectin immunofluorescence imaging, at 2 µM; inhibition: stronger effect = higher value; nuclei count: measured here: cell number, toxicity
[3] = DUSP6 inhibitors restoring Erk phosphorylation by chemical complementation, primary imaging in DUSP6-transfected HeLa (AID 609); conditions: HeLa MKP-3 transfected, phospho-Erk imaging KS statistic, at 10 µM, cells stimulated with TPA for 15 min;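 for inhibition: phospho-Erk level distribution per well compared with pooled transfected vehicle control wells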
[4] = biological target: Dual specificity protein phosphatase 6 (Homo sapiens) (UniProt Q16828); assay: as above; conditions: HeLa MKP-3 transfected, phospho-Erk imaging KS statistic; at 10 µM; stronger effect = higher value; cells stimulated with TPA for 15 min
Sequence of Dual specificity protein phosphatase 6 (Homo sapiens) (Q16828 whole entry, looked up): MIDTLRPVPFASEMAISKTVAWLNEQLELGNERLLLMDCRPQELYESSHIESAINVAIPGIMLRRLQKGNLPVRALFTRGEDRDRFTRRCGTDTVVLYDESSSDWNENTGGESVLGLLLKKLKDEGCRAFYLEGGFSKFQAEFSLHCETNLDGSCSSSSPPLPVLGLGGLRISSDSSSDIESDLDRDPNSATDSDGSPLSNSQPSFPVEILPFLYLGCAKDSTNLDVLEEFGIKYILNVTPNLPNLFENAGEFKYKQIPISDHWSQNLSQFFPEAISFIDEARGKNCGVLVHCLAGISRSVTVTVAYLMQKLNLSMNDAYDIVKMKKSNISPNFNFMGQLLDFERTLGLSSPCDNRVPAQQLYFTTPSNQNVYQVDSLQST

[5] = biological target: Voltage-gated potassium channel subunit beta-2 (Rattus norvegicus) (UniProt P62483); assay: KvBeta enzyme negative modulators, primary screen, biochemical, NADPH fluorescence (AID 622;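 active = fluorescence slope higher than the sample average by over 3 SD, cut at about -0.22 in these data, passing the limit was not always enough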;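 note: slope of raw intensity against log time taken from 70 to 1610 s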); conditions: recombinant KvBeta, 4-cyanobenzaldehyde reduction, at 10 µM, stronger effect = higher value
Sequence of Voltage-gated potassium channel subunit beta-2 (Rattus norvegicus) (P62483 whole entry, looked up): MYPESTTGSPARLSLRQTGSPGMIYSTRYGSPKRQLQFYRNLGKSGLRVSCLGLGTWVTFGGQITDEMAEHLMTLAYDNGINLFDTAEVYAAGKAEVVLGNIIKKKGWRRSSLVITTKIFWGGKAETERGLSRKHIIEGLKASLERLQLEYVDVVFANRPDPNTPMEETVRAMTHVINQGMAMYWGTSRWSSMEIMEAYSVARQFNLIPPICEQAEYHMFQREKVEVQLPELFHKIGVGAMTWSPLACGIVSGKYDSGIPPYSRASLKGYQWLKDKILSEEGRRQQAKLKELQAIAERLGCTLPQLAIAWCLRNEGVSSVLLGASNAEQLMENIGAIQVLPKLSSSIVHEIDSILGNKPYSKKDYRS

[6] = biological target: Voltage-gated potassium channel subunit beta-2 (Rattus norvegicus) (UniProt P62483); assay: KvBeta positive modulators, primary screen, biochemical, NADPH fluorescence (AID 623;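 active = NADPH fluorescence slope more negative than the mean of all samples by about 3 SD, 99.7% confidence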;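 note: fluorescence intensity change per second fitted from 20 to 320 s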); conditions: Recombinant KvBeta, NADPH fluorescence decrease slope, 10 min; at 10 µM; stronger effect = lower value
[7] = biological target: Muscarinic acetylcholine receptor M4 (Homo sapiens) (UniProt P08173); assay: compounds altering M4/GIRK thallium flux, either direction, primary screen, M4 allosteric agonist project, cell-based, HEK293 M4/GIRK, BTC-AM (AID 625;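 active = fluorescence slope after compound addition differing from the mean of all tested samples at 99.7% confidence, mostly higher but some lower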;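 note: thallium influx through GIRK channels coupled to M4 in HEK293 cells with BTC-AM dye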); conditions: at 10 µM, actives lie on both sides
Sequence of Muscarinic acetylcholine receptor M4 (Homo sapiens) (P08173 whole entry, looked up): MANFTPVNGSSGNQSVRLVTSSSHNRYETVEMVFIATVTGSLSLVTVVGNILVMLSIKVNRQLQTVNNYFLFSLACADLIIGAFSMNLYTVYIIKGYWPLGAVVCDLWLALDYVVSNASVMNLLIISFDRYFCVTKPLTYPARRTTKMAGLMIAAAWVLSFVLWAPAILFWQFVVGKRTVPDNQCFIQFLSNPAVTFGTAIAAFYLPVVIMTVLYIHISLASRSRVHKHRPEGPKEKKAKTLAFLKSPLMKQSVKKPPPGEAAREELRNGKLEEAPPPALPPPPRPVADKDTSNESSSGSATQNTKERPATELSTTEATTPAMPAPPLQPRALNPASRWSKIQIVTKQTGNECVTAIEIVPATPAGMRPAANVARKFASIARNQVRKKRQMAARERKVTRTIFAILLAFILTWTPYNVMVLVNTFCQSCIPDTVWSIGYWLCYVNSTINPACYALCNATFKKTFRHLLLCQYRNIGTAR
Summary of the method: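 System: HEK293 cells with M4 receptor and GIRK channels | Incubation: Cells overnight at 37 °C, BTC-AM loading 1 h, reads 2 min total | Technique: Kinetic BTC-AM fluorescence sampled at 1 Hz, 10 s pre-addition baseline | Measure: Post-addition slope, 15–24 s, of baseline-normalized fluorescence | Control set: Carbachol positive, DMSO negative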

[8] = inhibitors of larval lipid processing in zebrafish, primary screen, whole organism, PED6 fluorescence, gall bladder and intestine (AID 686;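 active = a full or partial loss of lipid-probe fluorescence in the fish gall bladder, intestine or both, judged by eye; inactive = no fluorescence loss, or compound toxic to the fish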;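 note: larvae 5 to 7 days old with five fish per well; signal comes from phospholipase A2 cleavage of quenched PED6 carried via bile; overnight exposure to compound and PED6 before scoring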); conditions: Zebrafish larvae PED6 lipid processing, fluorescence scoring; screened at 20 µM (by protocol)
Summary of the method: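 Test system – live zebrafish larvae aged 5-7 days, whole organism · Buffer or medium – E3 fish medium · Reagent – quenched phospholipase substrate PED6, 100 nM final, ingested by larvae · Doses – 20 µM single dose · Incubation – overnight compound and PED6 incubation · Technique – visual fluorescence microscopy scoring of gall bladder, gut · Read-out basis – visual per-well fluorescence inhibition score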

[9] = inhibitors of Chlamydomonas gravitaxis, primary screen, whole organism, Chlamydomonas reinhardtii, WT vs cilia-less mutant, absorbance, 96-well (AID 463189;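 active = inhibition at or above 50% relative to wild type and mutant plate controls; inactive = inhibition below 50%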;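 note: 0% = wild type cc124 cells in DMSO and 100% = ciliumless bld1 mutant cells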); conditions: OD600 absorbance, 2 days, at 10 µM, stronger effect = higher value
[10] = measured here: cell density z-score
[11] = measured here: nuclear c-Myc green intensity z-score
[12] = measured here: nuclear pErk red intensity z-score, stronger effect = higher value

| Compound | cell count [1] | inhibition [1] | inhibition [2] | nuclei count [2] | z-score [3, 10] | z-score [3, 11] | z-score [3, 12] | inhibition [4] | fluorescence slope [5] | NADPH fluorescence slope [6] | fluorescence slope [7] | outcome [8] | inhibition [9] |
| --- | --- | --- | --- | --- | --- | --- | --- | --- | --- | --- | --- | --- | --- |
| CC1(C)Cc2c(c(N3CCOCC3)nc3snc(Br)c23)CO1 | 489 | -4.5% (inactive) | -99.5% (inactive) | 130% | -1.77 | 2.53 | -2.36 | 5.42% (inactive) | -0.502 (inactive) | -1.8e-05 (inactive) | 0.00473 (inactive) | inactive | 2.33% (inactive) |
| CCCOc1ccc(C2/C(=C(/O)c3ccccc3)C(=O)C(=O)N2CCCN(C)C)cc1OC (stereo unspecified) | 399 | -2.9% (inactive) | -92.3% (inactive) | 157% | 0.261 | -0.731 | -0.508 | 18.2% (inactive) | -0.463 (inactive) | -0.000127 (inactive) | 0.00492 (inactive) | inactive | 26.4% (inactive) |
| CC1(C)Cc2c(c(-c3ccco3)[nH]c(=O)c2C#N)CS1 | 706 | -0.5% (inactive) | -101% (inactive) | 143% | 0.203 | 0.427 | 1.52 | -11.5% (inactive) | -0.388 (inactive) | -9.3e-05 (inactive) | 0.00494 (inactive) | inactive | 3.67% (inactive) |
| CCC(=O)N(Cc1cccs1)C1CCOC(C)(C)C1 (stereo unspecified) | 541 | 6.5% (inactive) | 6.3% (inactive) | 166% | 0.577 | -0.186 | 0.0071 | 1.9e-07% (inactive) | -0.389 (inactive) | -3e-05 (inactive) | 0.00514 (inactive) | inactive | 11.9% (inactive) |
| CCOC(=O)/C=c1\s/c(=C(\C#N)C(=O)OCC)n(-c2ccccc2)c1=O | 653 | -4.6% (inactive) | -12% (inactive) | 151% | -0.465 | -0.678 | -0.157 | 1.42% (inactive) | -0.359 (inactive) | -6.6e-07 (inactive) | 0.00573 (inactive) | inactive | -7.74% (inactive) |
| COC(=O)C(NC(=O)c1ccco1)(Nc1nc(C)cs1)C(F)(F)F (stereo unspecified) | 365 | -1.1% (inactive) | -89.2% (inactive) | 178% | -0.487 | 0.248 | 1.38 | -6.59% (inactive) | -0.459 (inactive) | -9.6e-05 (inactive) | 0.00502 (inactive) | inactive | 14.1% (inactive) |
| CCc1cc(=O)oc2cc(C)c(CN3CCCC3)c(O)c12 | 666 | -6.3% (inactive) | 27.1% (inactive) | 158% | -0.426 | -0.164 | -0.144 | -2.29% (inactive) | -0.444 (inactive) | -0.000155 (inactive) | 0.00438 (inactive) | inactive | 3.29% (inactive) |
| Cn1c(=O)c2c(nc(NCc3ccco3)n2Cc2ccc(Cl)cc2Cl)n(C)c1=O | 644 | 3.3% (inactive) | -21.8% (inactive) | 104% | -0.0402 | -0.421 | 0.466 | 12.8% (inactive) | -0.405 (inactive) | -1.9e-05 (inactive) | 0.00546 (inactive) | inactive | -11.8% (inactive) |
| CCN1CCc2c(C#N)c(NCc3ccccc3)nc(N(CC)CC)c2C1 | 554 | -13.9% (inactive) | -108% (inactive) | 141% | 0.401 | -1.69 | 0.375 | 3.49% (inactive) | -0.439 (inactive) | -0.000126 (inactive) | 0.00477 (inactive) | inactive | 119% (active) |
| CCN(CC)c1ccc(C2Nc3cccc4cccc(c34)N2)c(O)c1 | 571 | 2.2% (inactive) | -102% (inactive) | 134% | 0.205 | -0.845 | -0.409 | -0.584% (inactive) | -0.397 (inactive) | -7.3e-05 (inactive) | 0.00286 (inactive) | active; no signal in gallbladder and intestine | 40% (inactive) |
| N#Cc1c(NCCCO)nc(-c2ccccc2)c2c1CCCC2 | 598 | -4.5% (inactive) | -60.9% (inactive) | 154% | -0.266 | 0.00477 | 1.17 | -0.233% (inactive) | -0.435 (inactive) | -0.000107 (inactive) | 0.00541 (inactive) | inactive | 0.512% (inactive) |
| CCCNc1ncnc2c1cnn2-c1ccc(OC)cc1 | 631 | -12.5% (inactive) | -39.6% (inactive) | 185% | -1.64 | -0.363 | 0.771 | 1.42% (inactive) | -0.37 (inactive) | -4.9e-05 (inactive) | 0.00652 (inactive) | inactive | -16% (inactive) |
| Cc1cc(=O)oc(C)c1C(=O)NC12CC3CC(CC(C3)C1)C2 | 739 | -12.2% (inactive) | -66.8% (inactive) | 166% | -0.0351 | 0.102 | 0.73 | -6.48% (inactive) | -0.455 (inactive) | -5.7e-05 (inactive) | 0.00545 (inactive) | inactive | 6.04% (inactive) |
| COC(=O)c1ccc(C2/C(=C(\O)c3ccc4c(c3)OCCO4)C(=O)C(=O)N2CCCN(C)C)cc1 (stereo unspecified) | 366 | -2.2% (inactive) | 1.3% (inactive) | 91.5% | -1.2 | -0.278 | 0.407 | 9.82% (inactive) | -0.442 (inactive) | -0.000114 (inactive) | 0.00519 (inactive) | inactive | 25% (inactive) |
| Cc1c(C)c2cc(Cl)c(O)c(CN3CCCC(C)C3)c2oc1=O (stereo unspecified) | 540 | -4.7% (inactive) | 45.7% (inactive) | 94.2% | 0.999 | 0.842 | -1.58 | 9.37% (inactive) | -0.0221 (inactive) | -5.4e-06 (inactive) | 0.00608 (inactive) | inactive | -7.68% (inactive) |
| COC(=O)CSc1nc(C)c(Oc2ccccc2)c(=O)[nH]1 | 726 | 7.2% (inactive) | -102% (inactive) | 162% | -1.93 | 2.21 | -0.257 | -2.09% (inactive) | -0.424 (inactive) | -5.8e-05 (inactive) | 0.00506 (inactive) | inactive | -8.15% (inactive) |
| COc1cccc(Cn2c(NCc3ccco3)nc3c2c(=O)n(C)c(=O)n3C)c1 | 704 | -6.1% (inactive) | -198% (inactive) | 180% | 0.733 | 0.0104 | 0.0373 | 27.8% (inactive) | -0.476 (inactive) | -0.000112 (inactive) | 0.00767 (inactive) | inactive | 0.377% (inactive) |
| COC(=O)c1[nH]c2ccc(Cl)cc2c1NC(=O)C1CC1 | 489 | -0.3% (inactive) | -43.6% (inactive) | 120% | -0.422 | -0.0225 | -0.572 | -4.59% (inactive) | -0.451 (inactive) | -5.4e-05 (inactive) | 0.00568 (inactive) | inactive | -10.7% (inactive) |
| COc1ccc(OCC(O)CN2C(=O)NC(C)(C)C2=O)cc1 (stereo unspecified) | 617 | -6.4% (inactive) | 33.5% (inactive) | 155% | 0.439 | -0.253 | -0.891 | 9.42% (inactive) | -0.419 (inactive) | -3.6e-05 (inactive) | 0.0058 (inactive) | inactive | -2.72% (inactive) |
| N/C(=N\S(=O)(=O)c1ccc(Cl)s1)c1ccccc1 | 671 | -8.3% (inactive) | -77.1% (inactive) | 150% | 1.62 | -1.89 | -1.41 | 7.83% (inactive) | -0.473 (inactive) | -4.6e-05 (inactive) | 0.00465 (inactive) | inactive | 19.3% (inactive) |
| CCN(CC)CCN1C(=O)c2ccccc2NC1c1cc(OC)c(OC)c(OC)c1 (stereo unspecified) | 672 | -13.1% (inactive) | 57.5% (inactive) | 132% | 0.00511 | -1.27 | 1.11 | 3.49% (inactive) | -0.0732 (inactive) | -1.4e-05 (inactive) | 0.00441 (inactive) | inactive | 16.2% (inactive) |
| N#Cc1nc(-c2cccs2)oc1NCc1ccccc1Cl | 657 | 3.4% (inactive) | -84% (inactive) | 107% | -2.24 | 1.03 | 1.6 | 1.63% (inactive) | -0.513 (inactive) | -3.2e-05 (inactive) | 0.00761 (inactive) | inactive | -1.01% (inactive) |
| CN1CCN(c2c3c(c(C#N)c4nc5ccccc5n24)CCCC3)CC1 | 514 | 0.8% (inactive) | -60.7% (inactive) | 130% | 1.3 | -0.661 | -1.13 | 5.95% (inactive) | -0.35 (inactive) | -3.3e-05 (inactive) | 0.00748 (inactive) | inactive | -10.8% (inactive) |
| CC1(C)Cc2c(c(N3CCOCC3)nc3sc4c(=O)[nH]cnc4c23)CS1 | 493 | -5.7% (inactive) | 10.3% (inactive) | 100% | -0.312 | 0.705 | 1.1 | 7.93% (inactive) | -0.44 (inactive) | -1.9e-05 (inactive) | 0.00568 (inactive) | inactive | 28.7% (inactive) |
| C=CCNc1nc(N2CCCCC2)c(C#N)c2c1CN(Cc1ccccc1)CC2 | 504 | -15.8% (inactive) | -82.3% (inactive) | 127% | 0.348 | -0.299 | -0.89 | -9.53% (inactive) | -0.473 (inactive) | -5.4e-05 (inactive) | 0.00373 (inactive) | inactive | 0.584% (inactive) |
| O=C(O)c1ccnc(C(=O)O)c1 | 585 | -4.6% (inactive) | -82% (inactive) | 145% | 0.403 | 0.277 | 1 | -4.59% (inactive) | -0.434 (inactive) | -0.000101 (inactive) | 0.00626 (inactive) | inactive | 24.1% (inactive) |
| CN(C)c1ccc(NC(=O)c2sc(SCC(=O)Nc3nccs3)nc2N)cc1 | 700 | -11.3% (inactive) | 0.8% (inactive) | 179% | -1.08 | 1.63 | 0.495 | 1.98% (inactive) | -0.491 (inactive) | -9e-05 (inactive) | 0.00686 (inactive) | inactive | -7.49% (inactive) |
